What was measured:
Vero [1] = test: Maximum tolerated concentration (MTC), the lowest concentration that produced microscopically evident toxicity to confluent vero cells; type: functional, Chlorocebus sabaeus
Outline: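 Uninfected confluent Vero monolayers in DMEM with 10% newborn bovine serum, single well per concentration, exposed to compound at final 5.0–5000 μM (0.5-log steps) for 72 h at 37 °C, 5% CO2. Cytotoxicity was any microscopic change in morphology or monolayer density from lysis, rounding or detachment. MTC = lowest concentration showing such change.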

Vero [2] = test: Compound was tested for antiviral activity against Herpes simplex virus type 1 (HF); type: functional; conditions: Chlorocebus sabaeus, read-out: ED50 (the source's name)
Vero [3] = test: Compound was tested for antiviral activity against Herpes simplex virus type 1(KOS); type: functional; conditions: Chlorocebus sabaeus, read-out: ED50 (the source's name)
Vero [4] = test: Compound was tested for antiviral activity against Herpes simplex virus type 2 (MS); type: functional; conditions: Chlorocebus sabaeus, read-out: ED50 (the source's name)
Vero [5] = test: Compound was tested for antiviral activity against Herpes simplex virus type 2 of strain 333; type: functional; conditions: Chlorocebus sabaeus, read-out: ED50 (the source's name)
Vero [6] = test: Compound was tested for antiviral activity against measles virus; type: functional; conditions: Chlorocebus sabaeus, read-out: ED50 (the source's name)
Vero [7] = test: Compound was tested for antiviral activity against para 3; type: functional; conditions: Chlorocebus sabaeus, read-out: ED50 (the source's name)
Vero [8] = test: Virus rating against Herpes simplex virus type 2 of strain 333; type: functional, Chlorocebus sabaeus
Outline: (§1)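 Virus-infected confluent Vero cells treated with compound in seven 0.5-log steps (final 5.0–5000 μM) after 30-min adsorption at 37 °C, duplicate wells per concentration. CPE scored microscopically 0 (normal) to 4 (complete destruction) after 72 h at 37 °C, 5% CO2.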

Vero [9] = test: Virus rating against Herpes simplex virus type 2 of strain MS; type: functional, Chlorocebus sabaeus; outline: as §1
Vero [10] = test: Virus rating against Herpes simplex virus type 1 of strain KOS; type: functional, Chlorocebus sabaeus; outline: as §1
Vero [11] = test: Virus rating against Herpes simplex virus type 1 of strainHF; type: functional, Chlorocebus sabaeus; outline: as §1
Vero [12] = test: Virus rating against measles virus; type: functional, Chlorocebus sabaeus; outline: as §1
Vero [13] = test: Virus rating against para 3; type: functional, Chlorocebus sabaeus; outline: as §1
Vero [14] = test: Virus rating against vaccinia; type: functional, Chlorocebus sabaeus; outline: as §1
Vero [15] = test: Compound was tested for antiviral activity against vaccinia; type: functional; conditions: Chlorocebus sabaeus, read-out: ED50 (the source's name)
Vero [16] = test: Virus rating against Herpes simplex virus type 1 of strain HF; type: functional, Chlorocebus sabaeus; outline: as §1

Structure (SMILES) | MTC (Vero [1]) [µM] | EC50 (Vero [2]) [µM] | EC50 (Vero [3]) [µM] | EC50 (Vero [4]) [µM] | EC50 (Vero [5]) [µM] | EC50 (Vero [6]) [µM] | EC50 (Vero [7]) [µM] | VR (Vero [8]) | VR (Vero [9]) | VR (Vero [10]) | VR (Vero [11]) | VR (Vero [12]) | VR (Vero [13]) | VR (Vero [14]) | EC50 (Vero [15]) [µM] | VR (Vero [16])
O=C([O-])P(=O)([O-])[O-].[Na+].[Na+].[Na+] [FOSCARNET SODIUM] | >5000 | 230 | 170 | 89 | 20 | > 5000 | 5000 | 2.08 | 1.74 | 1.37 | 1.3 | 0 | 0.4 | 0.1 | > 5000 | 
Nc1ncnc2c1ncn2[C@H]1C[C@H](O)[C@@H](COP(=O)(O)C(=O)O)O1 | >5000 | 730 | 1800 | 40 | 54 | 900 |  | 1.77 | 1.85 | 0.65 | 1.08 | 0.7 |  | 0 | > 5000 | 
NC(=O)P(=O)(O)OC[C@H]1OC(n2cnc3c(O)nc(N)nc32)[C@H](O)[C@@H]1O (stereo partly specified) | >5000 | > 5000 | > 5000 | 970 | 300 | 900 | > 5000 | 1.16 | 0.91 | 0 | 0 | 0.7 | 0.1 | 0 | > 5000 | 
CCOC(=O)P(=O)(O)OC[C@H]1OC(n2cnc3c(N)ncnc32)[C@H](O)[C@@H]1O (stereo partly specified) | >5000 | > 5000 | > 5000 | 820 | 1000 | > 5000 | > 5000 | 0.72 | 1.12 | 0 | 0.3 |  | 0 | 0.23 | > 5000 | 
Nc1ncnc2c1ncn2C1O[C@H](COP(=O)(O)C(=O)O)[C@@H](O)[C@H]1O (stereo partly specified) | >5000 | > 5000 | > 5000 | 360 | 1600 | 3000 | > 5000 | 0.7 | 1.15 | 0 | 0.18 | 0.38 | 0 | 0.65 | 740 | 
NC(=O)P(=O)(O)OC[C@H]1OC(n2cnc3c(N)ncnc32)[C@H](O)[C@@H]1O (stereo partly specified) | >5000 | > 5000 | > 5000 | 830 | 440 | 2800 | > 5000 | 1.24 | 1 | 0 | 0.28 | 0.45 | 0.1 | 0 | > 5000 | 
Nc1nc(O)c2ncn(C3O[C@H](COP(=O)(O)C(=O)O)[C@@H](O)[C@H]3O)c2n1 (stereo partly specified) | >5000 | > 5000 | > 5000 | > 5000 | > 5000 | 330 | > 5000 | 0.22 | 0.18 | 0 | 0.2 | 0.62 | 0.1 | 0 | > 5000 | 
Nc1nc(O)c2ncn([C@H]3C[C@H](O)[C@@H](COP(=O)(O)C(=O)O)O3)c2n1 | 5000 | > 5000 | > 5000 | 350 | 230 | > 5000 |  | 1.26 | 1.18 | 0.1 | 0.22 | 0.1 | 0.25 | 0 | > 5000 | 
CCOC(=O)P(=O)(O)OC[C@H]1OC(n2cnc3c(O)nc(N)nc32)[C@H](O)[C@@H]1O (stereo partly specified) | >5000 | > 5000 | > 5000 | 820 | 600 | 500 | > 5000 | 1.02 | 0.9 | 0 |  | 0.68 | 0.1 | 0 | > 5000 | 0.22
